The results in this text go back to PubChem BioAssay AID588621 (Sanford-Burnham Center for Chemical Genomics, 2011).

Among all 360,000 compounds or so, about 890 (0.25%) were called active. The sample holds actives, similar compounds and a random draw of the others, so the mix is not that of the screen. Unmarked numbers belong to inactive results.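 Rule for the calls: active = inhibition at 20 µM, scaled per plate between control wells, above about 37% (limit read from the data); inactive = the rest.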

Tyrosine-protein phosphatase non-receptor type 5 (Homo sapiens), sequence (P54829 whole entry, looked up): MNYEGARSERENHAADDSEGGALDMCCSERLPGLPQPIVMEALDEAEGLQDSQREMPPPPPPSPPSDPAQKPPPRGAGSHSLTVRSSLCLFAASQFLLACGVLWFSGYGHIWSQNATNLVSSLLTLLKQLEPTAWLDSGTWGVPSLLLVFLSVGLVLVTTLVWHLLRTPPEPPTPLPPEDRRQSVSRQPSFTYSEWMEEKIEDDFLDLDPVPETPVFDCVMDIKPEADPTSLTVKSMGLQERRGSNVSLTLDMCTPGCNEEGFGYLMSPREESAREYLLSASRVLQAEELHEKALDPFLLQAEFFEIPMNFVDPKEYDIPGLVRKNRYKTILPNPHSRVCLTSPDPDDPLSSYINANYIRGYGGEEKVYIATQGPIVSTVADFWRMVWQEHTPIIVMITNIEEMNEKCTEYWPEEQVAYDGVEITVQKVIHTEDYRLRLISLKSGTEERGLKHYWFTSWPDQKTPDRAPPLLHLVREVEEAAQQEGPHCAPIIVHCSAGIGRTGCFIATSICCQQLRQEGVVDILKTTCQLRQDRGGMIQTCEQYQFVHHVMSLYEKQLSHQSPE

The target of this test is Tyrosine-protein phosphatase non-receptor type 5 (Homo sapiens) (UniProt P54829). Put plainly: inhibition of human PTPN5 enzyme activity – biochemical, fluorescence intensity, uHTS, primary screen (AID 588621).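 Note: 0% = DMSO with enzyme and substrate and 100% = substrate only without enzyme.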 The conditions noted are these: recombinant STEP, OMFP fluorogenic substrate, at 20 µM, active compounds read high. Put shortly:
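Material: STEP (striatal-enriched tyrosine phosphatase) enzyme, cell-free | Medium: 50 mM Bis-Tris pH 6.0 with 2.5 mM DTT and 0.005% Tween 20 | Read-out: Percent inhibition scaled to no-enzyme and uninhibited-enzyme controls, plate-pattern corrected | Signal: Fluorescence read at 480 nm ex / 540 nm em | Times: 20 min reaction, room temperature, in the dark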
`CC(C)(C)NC(=O)CSC(=Nc1ccccc1F)NC#N`: the inhibition is -0.7%.
As for `CCc1c(C)sc(NC(=O)OC)c1C(=O)N1CCOCC1`, the inhibition was 10.1%.
In the case of `O=C(NCc1ccccc1)C(c1cccnc1)N(C(=O)c1csnn1)c1ccc(F)cc1` (stereo unspecified), the inhibition is 2.3%.
In the case of `CCNC(=S)N1CCN(c2ncccn2)CC1`, the inhibition was -5.9%.
The value for `O=S(=O)(c1ccc(-c2ccno2)s1)N1CCCCC1` was -0.2%; that for `CN(C)Cc1c(O)ccc2c(=O)c(-c3ccccc3Cl)coc12` was 0.4%; that for `COc1cccc(-c2cnc(C(O)c3ccccc3OC)[nH]2)c1` (stereo unspecified) was -2.4%.
The value for `Cc1noc(C)c1CCC(=O)N1CCCC(CO)(Cc2ccccc2)C1` (stereo unspecified) was -1.7%; that for `C/C=C/C(=O)Nc1ccc(N2CCN(c3ccc(C(F)(F)F)cn3)CC2)nc1` was 78.9% (active).
`Cn1c2ccccc2c(=O)c2c(=O)n(Cc3ccco3)c(COc3ccccc3)nc21`: the inhibition is 70.7% (active).
In the case of `COc1cccc(NC(=O)CN(C)C(=O)CSC(=S)N2CCCC2)c1`, the inhibition is -1.5%.
With `COCCCNC(=O)[C@H]1N2C(=O)c3ccccc3C2SC1(C)C` (stereo partly specified) the figure was 0.9%.
With `Cc1ccc(C(=O)NCC(=O)OCc2nnc(-c3ccccc3)o2)cc1` the figure was -0.5%; with `CCc1ccc(NC(=O)CS(=O)CC(=O)NCCCc2ccccc2)cc1` (stereo unspecified), 41.6% (active).
As for `Cc1cc(-c2nnc(SCC(=O)Nc3ccc(F)cc3)n2N)n[nH]1`, the inhibition is -1.1%.
With `CCCS(=O)(=O)N1CCCC(C(=O)NCc2ccco2)C1` (stereo unspecified) the figure was 53.8% (active); with `CSc1nnc(C2CCCN(CC(=O)Nc3ccccc3N3CCOCC3)C2)n1C(C)C` (stereo unspecified), 7.7%; with `Cc1ccc(-c2csc(N3CCN(c4cc5c(cc4Cl)nc(-c4ccncc4)n5CCOCCO)CC3)n2)cc1`, 2.3%.
The value for `Nc1cc(=O)c2[nH]cnc2[nH]1` was -4.7%; that for `O=C(NCc1ccc(F)cc1)c1cc(C2CCCCN2C(=O)c2ccccn2)on1` (stereo unspecified) was -0.8%.
With `COc1ccc(CCNC(=O)Nc2ccc3c(c2)c(=O)n(C)n3C)cc1OC` the figure was 1.1%.
Turning to `COc1ccc(NC(=O)c2ccco2)cc1NC(=O)c1ccc(C#N)cc1F`, the inhibition is -1.6%.
With `COc1ccc(CCN2CC(C(=O)NCCN3CCNC3=O)CCC2=O)cc1` (stereo unspecified) the figure was -4.2%; with `O=C(CCc1ccccc1)Nc1ccc(NC(=O)C2CC2)nc1`, -2.6%.
For the molecule `Cc1c(/C=N\NC(=O)c2cc3ccccc3o2)c2ccccc2n1C`, the inhibition was -0.5%.
As to `C=CCc1ccccc1OCC(O)CN1CCN(CCO)CC1` (stereo unspecified), the inhibition is -0.9%.
With `Cc1c(C#N)c2ncn(CC#N)c(=O)c2n1-c1ccccc1` the figure was -3.8%.
As to `O=C1C(=O)N(CCN2CCOCC2)C(c2ccccn2)/C1=C(/O)c1ccc(Cl)cc1` (stereo unspecified), the inhibition was -3.3%.
The value for `CN(C(=O)COC(=O)c1cc(-c2ccco2)nc2ccccc12)C1CCS(=O)(=O)C1` (stereo unspecified) was 64.5% (active); that for `CC1CN(C(=O)COC(=O)c2cccc(NS(=O)(=O)c3ccccc3)c2)CC(C)O1` (stereo unspecified) was 0.4%.
The value for `O=C(N/N=C\c1cccc(Br)c1)c1ccccc1-n1cccc1` was -2.3%; that for `O=C1CCC(C(=O)Nc2ccc(OC(F)F)cc2)N1` (stereo unspecified) was 1.3%; that for `O=C(c1cc2ccccc2s1)N1CCN(c2ccccn2)CC1` was -0.1%.
For the molecule `CC(C)(C)OC(=O)NCCCCCC(=O)N/N=C/c1coc2ccccc2c1=O`, the inhibition was -1.9%.
As for `CNc1cncc(-c2ccc(NS(C)(=O)=O)cc2)n1`, the inhibition was 4.2%.
With `Cc1ccc2nc(-c3ccc(NC(=O)c4cccnc4)cc3)oc2c1` the figure was 0.4%; with `O=C(O)c1ccc(NS(=O)(=O)c2cccc3nsnc23)cc1`, 1.7%.
`CCCCC[C@@H]1C=C(C(=O)O)[C@H](c2ccc(C#N)cc2)N1S(=O)(=O)c1ccc(C)cc1`: the inhibition was -1.7%.
With `Cc1ccc(OCC(=O)NCCCNC(=O)c2cccnc2)cc1C` the figure was 2.8%; with `Oc1ccccc1C=NC1CCCCC1N=Cc1ccccc1O` (stereo unspecified), 2.7%; with `CNc1[nH]ncc1[N+](=O)[O-]`, -1.1%.
With `CC(C)C(O)C1CCN(Cc2nc(Cc3ccccc3Cl)no2)CC1` (stereo unspecified) the figure was -0.6%.
For the molecule `COc1cc(OC)c(-n2cc(-c3ccc(Cl)cc3)[nH]c2=O)cc1Cl`, the inhibition is 0.7%.
With `CC(=O)c1ccc(NC(=O)CSC(=S)N2CCCC2)cc1` the figure was 0.8%.
The value for `COc1ccc2c(c1)CCc1c(C(=O)N3CCc4ccccc4C3)noc1-2` was -1%; that for `O=C(Nc1ccc(N2CCN(C(=O)C3CC3)CC2)cc1)c1cccs1` was -1.5%; that for `COCc1c(C(=O)N/N=C/C2CC=CCC2)nnn1-c1nonc1N` (stereo unspecified) was 44.4% (active).
With `Cc1ccc(SCC2=NNC(=O)C2)cc1` the figure was 0.5%; with `COc1cc(/C=C/C(=O)OCC(=O)N2CCOCC2)ccc1OCC#N`, 1.1%.
Consider `CCc1nc2c(OCCC3CCCCC3)cccn2c1N(C)C(=O)c1ccco1`, for which the inhibition is 4.5%.
Take `CCOc1nnc(C)c2c(C)n(-c3cccc(Cl)c3)nc12`: the inhibition is -2.6%.
With `Nc1nonc1-n1nnc(C(=O)N/N=C/C2CCCCC2)c1-c1ccccc1` the figure was -0.5%.
With `Cc1ccnc(NS(=O)(=O)c2ccc(NC(=O)c3ccc(S(=O)(=O)N(C)C)cc3)cc2)n1` the figure was 10.2%; with `CCN(CC)CCn1cnc2c1c(=O)n(CCOC(=O)c1cc(OC)c(OC)c(OC)c1)c(=O)n2C`, -2.8%; with `O=S(=O)(Nc1ccccc1Cl)c1cccc2nsnc12`, 52.9% (active).
For the molecule `Cc1ccc(F)cc1NC(=O)N1CCCN(c2ccc(C(F)(F)F)cn2)CC1`, the inhibition was -0.3%.
In the case of `Cn1ncc(Br)c1C(=O)NC1CCCC1`, the inhibition is -1.6%.
With `Cc1c(CCC(=O)O)c(=O)oc2c(C)c(OCc3ccccc3Cl)ccc12` the figure was 98.9% (active); with `COc1ccc(NC(=O)COc2ccc(C(=O)OCC(=O)N(C)C3CCS(=O)(=O)C3)cc2OC)cc1` (stereo unspecified), -4.8%.
In the case of `Cc1ccn2c(-c3csc(Nc4ccc(C(=O)O)cc4)n3)c(C)nc2c1`, the inhibition was 41.9% (active).
With `O=C(CCN1C(=O)c2ccncc2C1=O)Nc1cc(F)ccc1F` the figure was -2.7%.

For orientation: inhibition means the drop in the measured response relative to a control, in per cent.
